Measured values reported in ChEMBL document CHEMBL4190321, “Novel 4/3-((4-oxo-5-(2-oxoindolin-3-ylidene)thiazolidin-2-ylidene)amino) benzenesulfonamides: Synthesis, carbonic anhydrase inhibitory activity, anticancer activity and molecular modelling studies” (Eur J Med Chem, 2017).

Experiments:
Carbonic anhydrase 9 = Carbonic anhydrase 9 (Homo sapiens, UniProt Q16790); assay: Inhibition of human transmembrane carbonic anhydrase 9 by stopped-flow CO2 hydrase assay
MCF7 [1] = assay: Antiproliferative activity against human MCF7 cells by MTT assay
Caco-2 = assay: Antiproliferative activity against human Caco2 cells by MTT assay
Carbonic anhydrase 4 = Carbonic anhydrase 4 (Homo sapiens, UniProt P22748); assay: Inhibition of human transmembrane carbonic anhydrase 4 by stopped-flow CO2 hydrase assay
MCF7 [2] = assay: Induction of apoptosis in human MCF7 cells assessed as decrease in Bcl-2 expression at IC50 by ELISA relative to control; format: functional; parameters: scale not given: the % may be the effect or the level left
In short: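 MCF-7 cells were treated alongside a 1% DMSO control. Bcl-2 protein was measured with a colorimetric ELISA kit and reported in ng/ml. Data are mean ± SD of three separate experiments, and significance versus control was set at P < 0.05.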

Carbonic anhydrase 1 = Carbonic anhydrase 1 (Homo sapiens, UniProt P00915); assay: Inhibition of human cytosolic carbonic anhydrase 1 by stopped-flow CO2 hydrase assay
Carbonic anhydrase 2 = Carbonic anhydrase 2 (Homo sapiens, UniProt P00918); assay: Inhibition of human cytosolic carbonic anhydrase 2 by stopped-flow CO2 hydrase assay

Carbonic anhydrase 4, sequence (P22748 whole entry): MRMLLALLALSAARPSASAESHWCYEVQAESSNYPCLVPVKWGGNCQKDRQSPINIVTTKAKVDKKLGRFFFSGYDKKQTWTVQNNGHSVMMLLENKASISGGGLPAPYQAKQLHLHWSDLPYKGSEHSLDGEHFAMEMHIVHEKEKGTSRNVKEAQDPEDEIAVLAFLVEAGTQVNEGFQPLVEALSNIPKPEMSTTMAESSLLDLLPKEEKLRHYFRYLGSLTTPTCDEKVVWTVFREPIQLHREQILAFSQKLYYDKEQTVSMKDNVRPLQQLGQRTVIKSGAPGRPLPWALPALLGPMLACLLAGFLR
Carbonic anhydrase 1, sequence (P00915 whole entry): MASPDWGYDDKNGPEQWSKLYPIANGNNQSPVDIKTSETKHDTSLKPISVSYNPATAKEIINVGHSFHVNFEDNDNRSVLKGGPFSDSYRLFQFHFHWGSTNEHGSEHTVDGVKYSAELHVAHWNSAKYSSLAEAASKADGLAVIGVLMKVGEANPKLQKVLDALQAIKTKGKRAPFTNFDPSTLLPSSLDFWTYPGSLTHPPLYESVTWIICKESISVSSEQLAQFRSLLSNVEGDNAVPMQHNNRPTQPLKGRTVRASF

Structure (SMILES) | Ki (Carbonic anhydrase 9) | IC50 (MCF7 [1]) | IC50 (Caco-2) | Ki (Carbonic anhydrase 4) | Activity (MCF7 [2]) | Ki (Carbonic anhydrase 1) | Ki (Carbonic anhydrase 2)
Cc1cc(C)c2c(c1)/C(=C1/S/C(=N/c3ccc(S(N)(=O)=O)cc3)NC1=O)C(=O)N2 | 0.1 µM | > 200 µM | 146 µM | – | – | – | –
NS(=O)(=O)c1ccc(/N=C2\NC(=O)/C(=C3/C(=O)Nc4ccc(F)cc43)S2)cc1 | 0.0266 µM | 20.5 µM | 59.9 µM | – | – | – | –
NS(=O)(=O)c1cccc(/N=C2\NC(=O)/C(=C3/C(=O)N(Cc4ccccc4)c4ccccc43)S2)c1 | 0.17 µM | > 200 µM | 103 µM | – | – | – | –
CN1C(=O)/C(=C2\S/C(=N/c3ccc(S(N)(=O)=O)cc3)NC2=O)c2ccccc21 | 0.146 µM | 51.9 µM | 163 µM | – | – | – | –
NS(=O)(=O)c1ccc(/N=C2\NC(=O)/C(=C3/C(=O)N(Cc4ccccc4)c4ccc(Cl)cc43)S2)cc1 | 0.0906 µM | 124 µM | 13.7 µM | – | – | – | –
CN1C(=O)/C(=C2\S/C(=N/c3ccc(S(N)(=O)=O)cc3)NC2=O)c2cc(Cl)ccc21 | 0.123 µM | > 200 µM | 42.3 µM | – | – | – | –
NS(=O)(=O)c1cccc(/N=C2\NC(=O)CS2)c1 | 0.0177 µM | – | – | – | – | – | –
Cc1ccc2c(c1)/C(=C1/S/C(=N/c3ccc(S(N)(=O)=O)cc3)NC1=O)C(=O)N2 | 0.0721 µM | > 200 µM | 174 µM | – | – | – | –
CN1C(=O)/C(=C2\S/C(=N/c3ccc(S(N)(=O)=O)cc3)NC2=O)c2cc(Br)ccc21 | 0.0389 µM | 196 µM | 13.2 µM | – | – | – | –
NS(=O)(=O)c1ccc(/N=C2\NC(=O)/C(=C3/C(=O)Nc4ccc([N+](=O)[O-])cc43)S2)cc1 | 0.0341 µM | > 200 µM | 13.8 µM | – | – | – | –
NS(=O)(=O)c1cccc(/N=C2\NC(=O)/C(=C3/C(=O)Nc4ccc(Cl)cc43)S2)c1 | 0.062 µM | > 200 µM | 5.87 µM | – | – | – | –
COc1cccc2c1C(=O)c1c(O)c3c(c(O)c1C2=O)C[C@@](O)(C(=O)CO)C[C@@H]3O[C@H]1C[C@H](N)[C@H](O)[C@H](C)O1 [DOXORUBICIN] | – | – | 3.83 µM | – | – | – | –
NS(=O)(=O)c1cccc(/N=C2\NC(=O)/C(=C3/C(=O)Nc4ccccc43)S2)c1 | 0.0161 µM | > 200 µM | 12.1 µM | – | – | – | –
NS(=O)(=O)c1ccc(NC2=NC(=O)CS2)cc1 | 0.0045 µM | – | – | – | – | – | –
COc1ccc2c(c1)/C(=C1/S/C(=N/c3ccc(S(N)(=O)=O)cc3)NC1=O)C(=O)N2 | 0.0231 µM | 125 µM | 98.3 µM | > 10 µM | – | – | –
NS(=O)(=O)c1ccc(/N=C2\NC(=O)/C(=C3/C(=O)Nc4ccc(Br)cc43)S2)cc1 | 0.0666 µM | 11.3 µM | 42.3 µM | – | – | – | –
NS(=O)(=O)c1ccc(/N=C2\NC(=O)/C(=C3/C(=O)N(Cc4ccccc4)c4ccc(Br)cc43)S2)cc1 | 0.321 µM | > 200 µM | 57.8 µM | – | – | – | –
NS(=O)(=O)c1ccc(/N=C2\NC(=O)/C(=C3/C(=O)Nc4ccc(Cl)cc43)S2)cc1 | 0.0624 µM | 3.96 µM | 20.3 µM | – | 45% | – | –
NS(=O)(=O)c1ccc(/N=C2\NC(=O)/C(=C3/C(=O)N(Cc4ccccc4)c4ccccc43)S2)cc1 | 0.117 µM | > 200 µM | > 200 µM | – | – | – | –
NS(=O)(=O)c1cccc(/N=C2\NC(=O)/C(=C3/C(=O)Nc4ccc(Br)cc43)S2)c1 | 0.0159 µM | > 200 µM | 10.8 µM | – | – | – | –
COc1ccc2c(c1)/C(=C1/S/C(=N/c3cccc(S(N)(=O)=O)c3)NC1=O)C(=O)N2 | 0.0247 µM | > 200 µM | 8.39 µM | – | – | – | –
NS(=O)(=O)c1cccc(/N=C2\NC(=O)/C(=C3/C(=O)Nc4ccc([N+](=O)[O-])cc43)S2)c1 | 0.048 µM | > 200 µM | 20.6 µM | – | – | – | –
NS(=O)(=O)c1ccc(/N=C2\NC(=O)/C(=C3/C(=O)Nc4ccccc43)S2)cc1 | 0.047 µM | > 200 µM | > 200 µM | > 10 µM | – | 0.631 µM | 0.023 µM
